Experimental data published in ChEMBL document CHEMBL1142724 (J Med Chem, 2005).
Several values for one entry are separate records, joined by “and”; a condition that tells them apart may be missing. Identical values can stand only once.

Assays:
[1] = target: T1, Transient receptor potential cation channel subfamily V member 1 (Homo sapiens, UniProt Q8NER1); experiment: Inhibition of human transient receptor potential vanilloid 1 receptor (n=6)
How it was run: (§1)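 FLIPR Ca2+ influx in Fluo-3-loaded HEK293 cells stably expressing human or rat TRPV1. Compound was added at 0.3 nM–30 µM final, in half-log steps, for 3 min before capsaicin. Capsaicin was 15 nM final for human; for rat it was 15 nM, or 100 nM in later runs. Signal was the smaller of peak and end fluorescence after basal subtraction. IC50 came from a four-parameter logistic fit.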

[2] = target: T2, Transient receptor potential cation channel subfamily V member 1 (Rattus norvegicus, UniProt O35433); experiment: Inhibition of rat transient receptor potential vanilloid 1 receptor (n=3); how it was run: as §1
T2 sequence (O35433 whole entry): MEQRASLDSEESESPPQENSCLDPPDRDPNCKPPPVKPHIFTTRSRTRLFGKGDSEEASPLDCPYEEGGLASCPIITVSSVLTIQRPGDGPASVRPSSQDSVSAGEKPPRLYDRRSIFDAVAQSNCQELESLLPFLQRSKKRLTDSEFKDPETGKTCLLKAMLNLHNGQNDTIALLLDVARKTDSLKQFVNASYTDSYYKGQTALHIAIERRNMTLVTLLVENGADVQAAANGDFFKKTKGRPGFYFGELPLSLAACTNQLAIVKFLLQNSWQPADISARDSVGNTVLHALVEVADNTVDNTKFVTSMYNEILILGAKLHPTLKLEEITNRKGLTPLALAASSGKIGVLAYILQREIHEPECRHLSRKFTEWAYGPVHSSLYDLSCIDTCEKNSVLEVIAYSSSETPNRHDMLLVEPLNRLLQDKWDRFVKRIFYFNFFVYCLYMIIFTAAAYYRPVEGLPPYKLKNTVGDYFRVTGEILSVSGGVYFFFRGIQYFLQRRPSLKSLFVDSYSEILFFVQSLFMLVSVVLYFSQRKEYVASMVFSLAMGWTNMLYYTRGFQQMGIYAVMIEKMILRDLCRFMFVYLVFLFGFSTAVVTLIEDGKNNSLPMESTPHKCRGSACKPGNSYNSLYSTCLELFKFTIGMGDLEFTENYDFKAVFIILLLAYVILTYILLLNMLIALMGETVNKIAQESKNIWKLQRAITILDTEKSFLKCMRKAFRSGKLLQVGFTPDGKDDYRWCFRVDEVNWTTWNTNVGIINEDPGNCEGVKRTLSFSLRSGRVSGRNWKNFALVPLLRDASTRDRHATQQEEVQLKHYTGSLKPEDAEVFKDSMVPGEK

Rattus norvegicus = species on record: Rattus norvegicus; experiment: Effective dose to produce maximal thermal desensitization in rat at 5 ug
[3] = target: T1, Transient receptor potential cation channel subfamily V member 1; experiment: Inhibition of human transient receptor potential vanilloid 1 receptor (n=3)
How it was run: (§2)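 FLIPR Ca2+ influx in Fluo-3-loaded HEK293 cells stably expressing human or rat TRPV1. Compound was added at 0.3 nM–30 µM final, in half-log steps, for 3 min before capsaicin. Signal was the smaller of peak and end fluorescence after basal subtraction. IC50 came from a four-parameter logistic fit.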

[4] = target: Transient receptor potential cation channel subfamily V member 1 (Rattus norvegicus) (UniProt O35433); experiment: Percentage efficacy against rat transient receptor potential vanilloid 1 receptor (n=3)
Transient receptor potential cation channel subfamily V member 1 (Rattus norvegicus), sequence (O35433 whole entry): as above
How it was run: (§3)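 FLIPR Ca2+ flux in HEK293 cells stably expressing human TRPV1 or rat TRPV1, grown in DMEM with 10% FBS. Cells were seeded, incubated overnight, then loaded with 4 µM Fluo-3/AM and 0.01% Pluronic-F127 for 60 min at room temperature. Assay buffer was HEPES-buffered saline with 2 mM CaCl2, pH 7.45. Intracellular Ca2+ was read during compound exposure, 0.3 nM–30 µM in half-log steps. Signal was basal-subtracted, taking the smaller of the peak and end-of-incubation values.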

[5] = target: T2, Transient receptor potential cation channel subfamily V member 1; experiment: Effective concentration against rat transient receptor potential vanilloid 1 receptor (n=3)
How it was run: (§4)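 HEK293 cells stably expressing human or rat TRPV1 were loaded with 4 µM Fluo-3/AM for 60 min at room temperature. Cells were held in HEPES buffer, pH 7.45, with 2 mM CaCl2. Capsaicin-like Ca2+ flux was read on FLIPR with compounds up to 30 µM. Counts were basal-subtracted. Values came from a four-parameter Hill fit, as mean ± SEM.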

[6] = target: T1, Transient receptor potential cation channel subfamily V member 1; experiment: Effective concentration against human transient receptor potential vanilloid 1 receptor (n=6); Inactive; how it was run: as §4
[7] = target: T1, Transient receptor potential cation channel subfamily V member 1; experiment: Effective concentration against human transient receptor potential vanilloid 1 receptor (n=6); how it was run: as §4
[8] = target: T2, Transient receptor potential cation channel subfamily V member 1; experiment: Effective concentration against rat transient receptor potential vanilloid 1 receptor (n=6); how it was run: as §4
[9] = target: T1, Transient receptor potential cation channel subfamily V member 1; experiment: Percentage efficacy against human transient receptor potential vanilloid 1 receptor (n=3); how it was run: as §3
[10] = target: T2, Transient receptor potential cation channel subfamily V member 1; experiment: Inhibition of rat transient receptor potential vanilloid 1 receptor (n=4); how it was run: as §1
[11] = target: T2, Transient receptor potential cation channel subfamily V member 1; experiment: Effective concentration against rat transient receptor potential vanilloid 1 receptor (n=2); how it was run: as §4
[12] = target: T1, Transient receptor potential cation channel subfamily V member 1; experiment: Inhibition of human transient receptor potential vanilloid 1 receptor (n=4); how it was run: as §2
[13] = target: T2, Transient receptor potential cation channel subfamily V member 1; experiment: Inhibition of rat transient receptor potential vanilloid 1 receptor (n=2); how it was run: as §2
[14] = target: T1, Transient receptor potential cation channel subfamily V member 1; experiment: Inhibition of human transient receptor potential vanilloid 1 receptor (n=5); how it was run: as §1
[15] = target: T1, Transient receptor potential cation channel subfamily V member 1; experiment: Effective concentration against human transient receptor potential vanilloid 1 receptor (n=3); how it was run: as §4
[16] = target: T1, Transient receptor potential cation channel subfamily V member 1; experiment: Effective concentration against human transient receptor potential vanilloid 1 receptor (n=2); how it was run: as §4
[17] = target: T1, Transient receptor potential cation channel subfamily V member 1; experiment: Percentage efficacy against human transient receptor potential vanilloid 1 receptor (n=2); how it was run: as §3
[18] = target: T2, Transient receptor potential cation channel subfamily V member 1; experiment: In vitro inhibition of acid activated rat TRPV1 receptor in [Ca2+] influx assay
How it was run: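 Rat TRPV1-HEK293 cells loaded with Fluo-3 were challenged for about 5 min with pH 5.8–6.0 solution to raise basal Ca2+.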

[19] = target: T1, Transient receptor potential cation channel subfamily V member 1; experiment: In vitro inhibition of PMA-activated human TRPV1 receptor in [Ca2+] influx assay
How it was run: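 Human TRPV1-HEK293 cells were loaded with Fluo-3 and preincubated with compound for 3 min. They were then stimulated with 300 nM PMA, and fluorescence was monitored for 5–10 min on FLIPR. IC50 came from a four-parameter logistic fit.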

[20] = target: T1, Transient receptor potential cation channel subfamily V member 1; experiment: In vitro inhibition of anandamide activated human TRPV1 receptor in [Ca2+] influx assay
[21] = target: T1, Transient receptor potential cation channel subfamily V member 1; experiment: Inhibition of human transient receptor potential vanilloid 1 receptor (n=2); how it was run: as §1

T1 sequence (Q8NER1 whole entry): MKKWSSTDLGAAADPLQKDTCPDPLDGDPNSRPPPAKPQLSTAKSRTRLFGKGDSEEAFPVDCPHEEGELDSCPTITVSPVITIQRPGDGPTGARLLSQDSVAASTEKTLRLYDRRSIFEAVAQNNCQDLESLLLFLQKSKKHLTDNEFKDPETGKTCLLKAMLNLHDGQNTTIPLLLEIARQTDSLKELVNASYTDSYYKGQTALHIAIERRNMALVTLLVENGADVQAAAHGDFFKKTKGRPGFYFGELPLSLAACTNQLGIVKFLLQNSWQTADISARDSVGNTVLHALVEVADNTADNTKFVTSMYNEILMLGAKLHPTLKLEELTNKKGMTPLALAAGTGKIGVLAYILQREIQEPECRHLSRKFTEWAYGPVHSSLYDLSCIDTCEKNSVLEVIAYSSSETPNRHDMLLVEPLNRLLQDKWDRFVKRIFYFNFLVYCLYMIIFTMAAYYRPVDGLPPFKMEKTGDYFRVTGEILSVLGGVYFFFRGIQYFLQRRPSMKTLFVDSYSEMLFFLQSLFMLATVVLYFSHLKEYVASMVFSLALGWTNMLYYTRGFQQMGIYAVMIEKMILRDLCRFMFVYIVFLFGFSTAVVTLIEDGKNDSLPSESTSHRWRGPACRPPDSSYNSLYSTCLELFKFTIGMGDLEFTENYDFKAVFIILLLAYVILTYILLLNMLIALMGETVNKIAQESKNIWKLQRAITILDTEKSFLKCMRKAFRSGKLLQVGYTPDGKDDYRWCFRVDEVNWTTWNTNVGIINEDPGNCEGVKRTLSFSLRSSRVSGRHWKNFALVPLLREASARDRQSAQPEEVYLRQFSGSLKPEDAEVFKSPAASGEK

O=C(Nc1cccc2cccnc12)N1CCN(c2ncccc2C(F)(F)F)CC1
IC50 [1]: 8130 nM | IC50 [2]: 14700 nM

COc1cc(CNC(=O)CCCC/C=C/C(C)C)ccc1O [CAPSAICIN]
ED50 (Rattus norvegicus): 3 µg

O=C(Nc1ccc(C(F)(F)F)cc1)N1CCN(c2cccnc2)CC1
IC50 [3]: 5030 nM | Efficacy [4]: 18% | EC50 [5]: 2670 nM

O=C(Nc1ccc(C(F)(F)F)cc1)NC1CCN(c2ncccc2C(F)(F)F)C1 (stereo not given)
IC50 [3]: > 10000 nM | IC50 [2]: 13100 nM | EC50 [6]: > 10000 nM

O=C(Nc1ccc(Cl)cc1)N1CCN(c2ccncc2)CC1
Efficacy [4]: > 40% | EC50 [7]: 7240 nM | EC50 [8]: 3600 nM | Efficacy [9]: 100%

Cc1cccnc1C1CCN(C(=O)Nc2ccc(C(F)(F)F)cc2)CC1
IC50 [10]: 390 nM | EC50 [11]: 1960 nM | IC50 [12]: 2170 nM

O=C(Nc1ccc(C(F)(F)F)cc1)N1CCCN(c2ncccc2C(F)(F)F)CC1
IC50 [3]: 538 nM | IC50 [13]: 1180 nM

CC1CN(c2ncccc2C(F)(F)F)CC(C)N1C(=O)Nc1ccc(C(F)(F)F)cc1 (stereo not given)
IC50 [2]: 3720 nM | IC50 [12]: 2450 nM

O=C(Nc1cnc2ccccc2c1)N1CCN(c2ncccc2C(F)(F)F)CC1
IC50 [2]: 2300 nM | IC50 [14]: 526 nM

O=C(Nc1ccncc1)N1CCN(c2ncccc2C(F)(F)F)CC1
Efficacy [4]: 100% | EC50 [15]: 1160 nM | EC50 [5]: 1280 nM | Efficacy [9]: 120%

Cc1ccccc1C1CCN(C(=O)Nc2ccc(C(F)(F)F)cc2)CC1
Efficacy [4]: 86% | EC50 [11]: 1720 nM | EC50 [16]: 1930 nM | Efficacy [17]: 8%

O=C(Nc1ccc(C(F)(F)F)cc1)N1CCN(c2ccccn2)CC1
IC50 [2]: 863 nM

Cc1cccnc1N1CCN(C(=O)Nc2ccc(C(F)(F)F)cc2)CC1
IC50 [3]: 290 nM | IC50 [2]: 194 nM

CC1CN(c2ncccc2C(F)(F)F)CCN1C(=O)Nc1ccc(C(F)(F)F)cc1 (stereo not given)
IC50 [10]: 104 nM | IC50 [12]: 64 nM

Oc1cc2c(cc1O)CN(C(=S)NCCc1ccc(Cl)cc1)CCC2 [CAPSAZEPINE]
IC50 [18]: 13 nM | IC50 [13]: 365 nM | IC50 [19]: 5 nM and 3 nM | IC50 [20]: 4 nM and 3 nM (2×) | IC50 [14]: 74 nM

O=C(Nc1cccc2cnccc12)N1CCN(c2ncccc2C(F)(F)F)CC1
Efficacy [4]: 11% | IC50 [2]: > 10000 nM | IC50 [12]: 2280 nM | EC50 [5]: 7290 nM

O=C(Nc1ccc(C(F)(F)F)cc1)C1CCN(c2ncccc2C(F)(F)F)CC1
IC50 [13]: > 10000 nM | IC50 [21]: 965 nM

O=C(Nc1ccc(C(F)(F)F)cc1)N1CC2CC1CN2c1ncccc1C(F)(F)F (stereo not given)
IC50 [13]: > 10000 nM | IC50 [12]: > 10000 nM

O=C(Nc1ccc(C(F)(F)F)cc1)NC1CCN(c2ncccc2C(F)(F)F)CC1
IC50 [13]: 4360 nM

O=C(Nc1ccccn1)N1CCN(c2ncccc2C(F)(F)F)CC1
IC50 [2]: > 10000 nM | IC50 [21]: 12100 nM

O=C(Nc1ccc2ncccc2c1)N1CCN(c2ncccc2C(F)(F)F)CC1
IC50 [13]: 3980 nM | IC50 [12]: 908 nM

O=C(Nc1cccc2ncccc12)N1CCN(c2ncccc2C(F)(F)F)CC1
Efficacy [4]: 2% | EC50 [15]: 5260 nM | EC50 [8]: 8300 nM | Efficacy [9]: 36%

O=C(Nc1cc2ccccc2cn1)N1CCN(c2ncccc2C(F)(F)F)CC1
IC50 [3]: 367 nM | IC50 [13]: 1010 nM

Cc1cccnc1N1CCN(C(=O)Nc2ccc(Cl)cc2)CC1
IC50 [2]: 409 nM | IC50 [12]: 113 nM

O=C(Nc1ccc([N+](=O)[O-])cc1)N1CCN(c2ncccc2C(F)(F)F)CC1
IC50 [1]: 74 nM | IC50 [2]: 100 nM | IC50 [20]: 6 nM and 4 nM and 3 nM

O=C(Nc1ccc(C(F)(F)F)cc1)N1CCN(c2ncccc2C(F)(F)F)CC1
IC50 [10]: 90 nM
